TNAP inh hi DEA: TNAP (human) inhibition, high acceptor; 200,000 tested, 0.03% active; inhibition, % at 20 µM; purified TNAP, CDP-star luminescence, 1 M DEA; P05186;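 active = over 50% inhibition of tissue-nonspecific alkaline phosphatase at 20 µM in the single-dose screen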;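 also: plate controls were DMSO wells for no effect and EDTA-quenched wells as full inhibition for full effect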
Target sequence (P05186 whole entry, looked up): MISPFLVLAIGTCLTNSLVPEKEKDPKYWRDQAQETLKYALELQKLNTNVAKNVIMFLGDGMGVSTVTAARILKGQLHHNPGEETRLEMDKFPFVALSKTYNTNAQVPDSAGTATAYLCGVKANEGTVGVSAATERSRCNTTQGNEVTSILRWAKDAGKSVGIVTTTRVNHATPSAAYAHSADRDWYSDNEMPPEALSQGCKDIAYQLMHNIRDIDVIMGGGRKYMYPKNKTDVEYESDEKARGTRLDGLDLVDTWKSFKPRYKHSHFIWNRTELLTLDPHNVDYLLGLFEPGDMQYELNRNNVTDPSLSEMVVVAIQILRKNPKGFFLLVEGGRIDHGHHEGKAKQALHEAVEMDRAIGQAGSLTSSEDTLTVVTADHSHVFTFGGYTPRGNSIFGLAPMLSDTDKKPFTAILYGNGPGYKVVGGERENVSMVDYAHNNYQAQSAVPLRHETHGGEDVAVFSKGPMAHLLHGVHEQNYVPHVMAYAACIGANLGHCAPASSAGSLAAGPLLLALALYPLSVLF
TNAP inh noacc: inhibitors of human TNAP without phosphate acceptor; AID 1012; inhibition, % at 20 µM; 200,000 tested, 0.26% active; purified TNAP, CDP-star luminescence, 30 min;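 active = tissue-nonspecific alkaline phosphatase inhibition above about 50% at 20 µM in the single-dose screen, limit read from the data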;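 also: 0% = DMSO negative control and 100% = EDTA positive control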
TNAP act hi DEA: TNAP (human) activation, high acceptor | P05186 | purified TNAP, CDP-star luminescence, 1 M DEA, 30 min; active compounds read high; 0 = EDTA background, 1 = DMSO-only activity | activation factor at 20 µM | 200,000 tested, under 10 active;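 active = activation factor at least 2 at 20 µM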
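Dosing: 20 µM single point. System: human TNAP. Amount: TNAP 1/800 final. Incubation: 30 min, room temperature. Read-out: TNAP activation factor scaled between EDTA and DMSO control wells. Signal: luminescence from CDP-star hydrolysis. Medium: 1 M DEA, pH 9.8, Mg2+, Zn2+. Control set: EDTA negative control, DMSO positive control.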
PKD1 inh: PKD1 (human) kinase inhibition | Q15139 | PKD1 kinase fluorescence polarization assay | inhibition, % (no concentration beside the values) | 200,000 tested, 0.056% active; in the data active = inhibition above about 50%
Active calls of the source: *. The list is not random: actives were taken first. Their share in the collection is about 0.35%.

SMILES	TNAP inh hi DEA	TNAP inh noacc	TNAP act hi DEA	PKD1 inh
Cc1cc(C)n(-c2cc(Cl)ccc2[N+](=O)[O-])n1	-1.3	-3.9	1	-5.2
Cc1ccc(C(=O)n2nc(-n3cccc3)c3c(C)cc(C)nc32)cc1	0.4	58.0*	1	-2.5
CC(C)Cc1nnc(NC(=O)CCC(=O)Nc2ccc(F)cc2)s1	-1.1	51.1*	1	0.1
COc1cccc(N2CC(C(=O)OC(C)C(=O)c3ccccc3)CC2=O)c1 (stereo unspecified)	-3.4	-6.9	1	-4.0
CCN(C(=O)COC(=O)c1[nH]c(=O)[nH]c(=O)c1N)c1ccccc1	-4.6	-0.8	1	-7.4
C/C(CC(=O)Nc1ccccc1Br)=N\NC(=O)C(=O)N1CCCC1	3.7	66.1*	1	2.7
CCc1nc(SCC(=O)Nc2c(C)n(C)n(-c3ccccc3)c2=O)n[nH]1	-12.8	-7.6	1.1	1.5
S=c1[nH]nc(-c2ccco2)n1/N=C/c1ccccc1Cl	0.2	21.4	1	9.2
Cc1ccc(-c2cc(C(=O)O)n[nH]2)s1	-1.1	77.2*	1	-2.0
Fc1ccc(-c2n[nH]c(=S)n2/N=C/c2c[nH]c3ccccc23)cc1	3.0	-52.2	1	-7.0
C/C(=N\Nc1ncc(Cl)cc1Cl)c1ccccn1	4.2	3.1	1	61.4*
CC(=O)C1=C(c2cccc([N+](=O)[O-])c2)N(C(C)=O)n2c(C)nnc2S1	0.9	62.9*	1	0.0
CCn1c(SCC(=O)c2ccc3c(c2)Cc2ccccc2-3)nnc1-c1ccc(N)cc1	-4.7	6.4	1	1.9
CC(CN1CCOCC1)OC(=O)C(C)(c1ccccc1)c1ccccc1 (stereo unspecified)	0.6	1.4	1	1.1
Cc1[nH]n(-c2cccc3ccccc23)c(=O)c1/C=N/NC(=O)c1cccc([N+](=O)[O-])c1	11.5	51.2*	0.9	12.0
CC1(C)CC(=O)c2c(Cc3ccccc3)n[nH]c2C1	-1.6	88.2*	1	8.4
COc1ccccc1N1CCN(/N=C/c2ccc(O)c(O)c2)CC1	0.6	53.9*	1	7.7
COC(=O)c1c(C)[nH]c(C(=O)CSc2ccc(Cl)cc2)c1C	-6.4	-11.4	1.1	3.5
COc1ccc(-c2nn(-c3ccccc3C)cc2CNC(C)c2cn(C)nc2C)cc1F (stereo unspecified)	-0.9	-5.7	1	-3.6
CCn1c(SCC(=O)c2ccc(O)c(O)c2)nnc1-c1ccc(C)cc1	6.0	52.7*	0.9	6.2
COC(=O)[C@@H]1C2CCC(C(=O)Nc3ccccc3)(CC2)[C@@H]1C(=O)OC	-2.8	0.9	1	-3.2
CC1(C)CC(=O)C=C(NCc2ccccc2)C1	-1.4	-9.4	1	10.6
O=[N+]([O-])c1ccc(/C=N/NC2=NS(=O)(=O)c3ccccc32)cc1	6.0	1.5	0.9	-2.7
Cc1c(Br)cc(C(=O)NCc2ccco2)c(C)c1C	-1.3	-12.2	1	-0.9
Cc1ccccc1NC(=O)CSc1nnc(-c2ccoc2C)n1CCc1ccccc1	-4.7	2.9	1	1.1
SMILES	TNAP inh hi DEA	TNAP inh noacc	TNAP act hi DEA	PKD1 inh
Cc1cc(C)c(N(C(=O)Cn2nnc3ccccc32)C(C(=O)NC(C)(C)C)c2ccsc2)c(C)c1 (stereo unspecified)	-3.5	-4.3	1	2.4
Cc1cccc(/C=N/n2c(-c3ccccn3)n[nH]c2=S)c1	-1.6	53.5*	1	6.3
COc1ccc(C2CC(=O)n3nc(C45CC6CC(CC(C6)C4)C5)nc3S2)cc1OC (stereo unspecified)	1.0	88.4*	1	9.2
C[C@H](NC(=O)c1nc[nH]c1C(=O)NC(c1ccccc1)c1ccccc1)C(=O)OC(C)(C)C	-6.6	-8.7	1.1	-3.2
COC(=O)c1ccc2c(c1)C(=O)/C(=C/c1ccc(O)cc1)O2	55.0*	46.0	0.4	-5.3
N#CCCn1cc(/C=N/NC(N)=S)c(-c2ccccc2)n1	0.1	56.1*	1	-1.0
COc1ccc(/C=N/NC(=O)c2cc(C34CC5CC(CC(C5)C3)C4)[nH]n2)cc1O	2.9	93.8*	1	2.2
CCCCc1n[nH]c2c1C(=O)CC(C)(C)C2	-3.1	86.6*	1	-6.6
CSC(=O)NC12CC3CC(CC(C)(C3)C1)C2	-8.2	-18.0	1.1	-3.1
C/C(CC(=O)Nc1ccc(Cl)cc1Cl)=N\NC(=O)C(=O)N1CCCC1	3.4	40.5	1	-3.0
S=c1[nH]nc(-c2ccco2)n1/N=C/c1ccc(Cl)cc1	0.6	54.0*	1	1.6
CCOc1cc(/C=N/n2cnnc2)ccc1OS(=O)(=O)c1ccc(C)cc1	-5.4	-8.0	1.1	1.8
O=[N+]([O-])c1ccc(O)c(/C=N/NC2=NS(=O)(=O)c3ccccc32)c1	10.0	73.4*	0.9	4.4
Cc1ccc(C)c(S(=O)(=O)Nc2nc3ccc(S(N)(=O)=O)cc3s2)c1	1.6	1.8	1	-1.2
O=C(c1n[nH]c2c1CCCC2)n1ccnc1	-1.8	69.6*	1	-2.7
NS(=O)(=O)c1ccc(CCNC(=O)CNS(=O)(=O)c2cccc(Br)c2)cc1	12.5	76.5*	0.9	-9.3
O=C(O)c1n[nH]c2c1CCCC2	-3.4	12.8	1	-3.7
Nc1c(Cl)ncnc1N/N=C/c1ccccn1	20.8	-91.2	0.8	-9.5
CC(=O)c1cccc(NC(=S)NC2CC2)c1	-2.3	-88.4	1	0.4
CCc1[nH]nc2c1C(C1C=CCCC1)C(C#N)=C(N)O2 (stereo unspecified)	-4.9	70.0*	1	1.4
Cc1ccc(C(=O)Nc2nc3nc(-c4ccccc4)cc(=O)n3[nH]2)cc1	-4.5	-18.3	1	-1.3
CCCc1cc(=O)n2[nH]c(CCc3ccccc3)nc2n1	-4.9	3.6	1	1.9
C/C(=N/NC(=O)C(=O)N/N=C(/C)c1ccccc1)c1ccccc1	-1.3	-58.4	1	-9.8
COc1cc(C2OCC3C(c4ccc(OC5OC(CO)C(O)C(O)C5O)c(OC)c4)OCC23)ccc1O (stereo unspecified)	1.2	63.5*	1	9.9
Cc1[nH]n(-c2ccccc2)c(=O)c1/C=N/NC(=O)c1cccc([N+](=O)[O-])c1	-6.3	4.0	1.1	0.8
SMILES	TNAP inh hi DEA	TNAP inh noacc	TNAP act hi DEA	PKD1 inh
CC(=O)Nc1ccc(S(=O)(=O)NCC(=O)NCCc2ccc(S(N)(=O)=O)cc2)cc1	3.8	15.9	1	4.2
O=C(CN1CCN(S(=O)(=O)c2ccc(F)cc2)CC1)c1ccc(O)c(O)c1	1.8	56.3*	1	0.1
C/C(N)=C(/C#N)C(=O)CSc1n[nH]c(-c2ccccc2Br)n1	1.5	91.9*	1	-6.7
COc1ccc(C2CC(=O)Nc3n[nH]c(-c4ccccc4)c32)cc1OC (stereo unspecified)	-0.7	64.2*	1	8.3
Cc1n[nH]c(C)c1S(=O)(=O)NCCc1ccc(Cl)cc1	-3.2	60.7*	1	-7.3
CC1CCC(C(=O)NNC(=O)c2cc(-c3ccco3)[nH]n2)CC1 (stereo unspecified)	-0.8	-81.9	1	4.3
CCc1cc2c(=O)nc3n(c2s1)Cc1ccccc1/C3=C(/O)c1cccc([N+](=O)[O-])c1	0.9	3.5	1	6.4
Cc1c(NC(=O)CSc2n[nH]c(-c3ccccc3)n2)c(=O)n(-c2ccccc2)n1C	3.4	52.8*	1	-0.1
Oc1[nH]c2ccccc2c1N=NC(=S)NCCc1ccccc1	15.0	-59.7	0.8	0.6
Cc1ccsc1/C=c1\sc2ncnn2c1=O	23.5	83.9*	0.8	-9.0
Cc1cc(C(F)(F)F)c(C#N)c(SCC(=O)NC(C)(C)C)n1	-1.9	-5.5	1	-6.0
